Compound activity (PubChem BioAssay)
Sampled rows, rich in hits. Any-hit rate of the full collection: about 2.3%.
ERp5 block: inhibitors of human ERp5 | inhibition, % at 9.99 µM | AID 651711 | ERp5 insulin aggregation, absorbance 650 nm, 90 min | hit rate 0.05% among 350,000;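 active = mean replicate inhibition above about 25%, with every replicate also reaching it, limit read from the data, passing the limit was not always enough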
Cneo AK release: Cryptococcus neoformans lysis via adenylate kinase release. C. neoformans lysis, adenylate kinase release luminescence, 4 h; normalised: neutral wells 0, clomiphene wells 100. lysis activity, % at 15 µM. hit rate 0.2% among 360,000;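 active = mean lysis activity across replicates of at least 80%, whatever share of replicates individually reach that level; inactive = mean lysis activity below 80%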
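Material – log-phase Cryptococcus neoformans yeast cells · Input – 5 × 10^6 yeast cells/mL · Medium – fresh YPD growth medium · Doses – single compound concentration per well · Timing – static 4 h at 37 °C with compound, 1 h detection · Detection – adenylate kinase release luminescence · Read-out – signal increase indicating cell lysis · Control set – Clomiphene as positive lysis control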
PDI turbidity: inhibitors of human protein disulfide isomerase; P07237; PDI insulin aggregation turbidity, A650, 90 min; inhibition, % at 10 µM; hit rate 0.052% among 350,000; AID 588391;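 active = mean inhibition across replicates of 30% or more, whatever share of single replicates reach that level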
Target sequence (P07237 whole entry, looked up): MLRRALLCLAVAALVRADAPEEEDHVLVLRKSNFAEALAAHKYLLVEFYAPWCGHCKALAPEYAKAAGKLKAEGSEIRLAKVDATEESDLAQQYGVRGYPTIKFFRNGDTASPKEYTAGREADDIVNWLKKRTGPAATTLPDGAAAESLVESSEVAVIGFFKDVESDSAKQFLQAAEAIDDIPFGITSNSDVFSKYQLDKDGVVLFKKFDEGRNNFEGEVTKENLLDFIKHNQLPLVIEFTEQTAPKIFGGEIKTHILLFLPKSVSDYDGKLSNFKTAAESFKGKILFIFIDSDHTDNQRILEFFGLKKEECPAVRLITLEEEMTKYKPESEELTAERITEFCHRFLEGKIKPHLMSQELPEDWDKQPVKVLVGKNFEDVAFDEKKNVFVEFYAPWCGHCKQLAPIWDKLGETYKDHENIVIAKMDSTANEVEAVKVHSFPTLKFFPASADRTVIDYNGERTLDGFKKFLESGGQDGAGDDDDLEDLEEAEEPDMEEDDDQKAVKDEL
C2C12 statin: suppression of simvastatin myotoxicity; hit rate 0.78% among 330,000; AID 602340; rescue of ATP level, % at 7.49 µM; C2C12 myotubes + simvastatin, ATP luminescence, 48 h; scaled: DMSO 0, geranylgeraniol control 100;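 active = mean ATP rescue above about 67%, or every replicate alone reaching that limit, limit read from the data, passing the limit was not always enough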;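 also: myotubes were challenged with 10 µM simvastatin during compound exposure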
DENV2 CPE rescue: protects cells from dengue virus 2 cytopathic effect; CPE inhibition, % at 9.99 µM; DENV2-infected cells, cytopathic effect rescue, plate reader; hit rate 1.7% among 350,000; in the data active = CPE inhibition above about 20%, passing the limit was not always enough; tested in BHK-21 cells;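 also: 0% = median of neutral control wells and 100% = median of positive control wells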
CFTR F508del cor: correctors of CFTR F508del function in bronchial epithelial cells; CFBE cells, YFP halide quenching; stimulated with forskolin plus potentiator P3; % fluorescence drop versus neutral controls; activity (quench increase), % at 7.58 µM; hit rate 0.36% among 350,000; AID 720511;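 active = mean added fluorescence quench of at least 8% versus neutral control, with both replicates also reaching 8%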;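 also: cells transiently co-express mutant CFTR-F508del with the halide-sensitive YFP; corrector assay measuring rescue of mutant channel to the surface after 24 h compound exposure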
* = called active by the depositor; ? = inconclusive; . = no result given; ! = repeats disagree.

SMILES	ERp5 block	Cneo AK release	PDI turbidity	C2C12 statin	DENV2 CPE rescue	CFTR F508del cor
CO[C@H]1CN(C)C(=O)c2cc(NC(=O)c3ccccc3F)ccc2OC[C@H](C)N(C(C)=O)C[C@H]1C	2	95*	.	-2	.	-1
CC(O)Cc1cn([C@@H](CCCCN)C(=O)N2CCNCC2)nn1 (stereo not given in full)	2	2	14	2	25*	3
O=C(Nc1cnn(Cc2ccccc2)c1)c1cc2nc(-c3ccco3)cc(C(F)(F)F)n2n1	.	0	-8	125*	.	.
Cc1ccc2c(c1)Sc1ccccc1CC2=O	.	1	14	83*	.	.
COc1ccc2c3c([nH]c2c1)[C@H](CO)N(C(=O)c1ccc(F)cc1)CC31CN(C(=O)Nc2cccc(F)c2)C1	-1	.	.	.	-7	0
COc1ccc(NC(=O)Nc2ccc3c(c2)C(=O)N([C@H](C)CO)C[C@@H](C)[C@H](CN(C)C(=O)C2CCCCC2)OCCCC[C@H](C)O3)cc1	0	2	.	15	21*	2
CC(C)NC(=O)N(C)C[C@@H]1OCCCC[C@H](C)Oc2ccc(NC(=O)Nc3cccc4ccccc34)cc2C(=O)N([C@H](C)CO)C[C@@H]1C	-3	.	.	.	-10	-5
N#C[C@H]1[C@@H](c2ccccc2)[C@@H](CO)N1S(=O)(=O)Cc1ccccc1	-2	-2	.	-10	65*	0
CO[C@H]1CN(C)C(=O)c2cc(NC(=O)c3ccc4c(c3)OCO4)ccc2OC[C@@H](C)N(CCC(F)(F)F)C[C@@H]1C	3	-3	.	20	-9	2
O=C(Cc1ccccn1)N[C@H]1CC[C@H](CCn2cc(-c3ccccc3)nn2)O[C@@H]1CO	5	-12	.	1	-5	-9
Cc1cccc(S(=O)(=O)N2C[C@H](O)COC[C@@H]3O[C@@H](CC(=O)NCCCN4CCOCC4)CC[C@H]32)c1	1	-2	.	8	-17	-5
C[C@@H]1CN([C@@H](C)CO)C(=O)c2c(c3ccccc3n2C)-c2ccccc2CO[C@H]1CN(C)C(=O)Nc1cccc(Cl)c1Cl	3	.	.	.	40*	1
CC(C)CC#Cc1ccc2c(c1)O[C@@H](CN(C)C)[C@@H](C)CN([C@@H](C)CO)S2(=O)=O	-10	-3	.	-7	27*	-3
O=S(=O)(N[C@@H]1CC[C@@H](CCn2cc(-c3cccnc3)nn2)O[C@H]1CO)c1ccc(Cl)cc1	-4	-3	.	-6	7	-3
C[C@H](CO)N1C[C@H](C)[C@@H](CN(C)Cc2ccc(Cl)c(Cl)c2)Oc2ccc(NC(=O)C3CCCCC3)cc2CC1=O	5	-2	.	132*	?	4
CN(C)C(=O)N1CCN(C(=O)[C@H]2O[C@@H](n3ccc(N)nc3=O)[C@H](O)[C@@H]2O)CC1	8	.	.	.	70*	0
Cc1noc(C)c1S(=O)(=O)Nc1ccc2c(c1)CC(=O)N([C@H](C)CO)C[C@@H](C)[C@@H](CN(C)S(=O)(=O)c1ccc(Cl)cc1)O2	3	2	.	-33	9	-2
COc1ccc2c3c(n(C)c2c1)[C@@H](CO)N(C(C)=O)CC31CCN(C(=O)c2cnccn2)CC1	3	.	.	.	23*	-1
COc1ccc(S(=O)(=O)Nc2ccc3c(c2)C(=O)N([C@H](C)CO)C[C@@H](C)[C@@H](CN(C)S(C)(=O)=O)OCCCC[C@@H](C)O3)cc1	-2	-2	.	.	49*	-1
O=C(CN1CCN(C(=O)C2CCC2)CC1)Nc1ccc(F)cc1	4	-1	7	5	32*	2
COC(=O)[C@@H]1[C@@H](CO)[C@@H]2Cn3c(ccc(C4=CCCC4)c3=O)[C@@H]2N1C(=O)Cc1cccnc1	-1	-3	.	-31	10	.
CN(C)S(=O)(=O)c1cccc(NC(=O)CSc2nc3c(cc2C#N)C(=O)CC(C)(C)C3)c1	0	.	-4	.	-5	.
CO[C@H]1CN(C)C(=O)c2ccc(NC(=O)Nc3ccccc3F)cc2OC[C@H](C)N(C)C[C@H]1C	4	-5	.	-30	33*	2
Clc1ccccc1-c1cc2nc(NCCCn3ccnc3)ccn2n1	3	-1	4	-2	32*	3
N#C[C@H]1[C@H](c2ccc(-c3ccc(F)cc3)cc2)[C@@H](CO)N1C(=O)Cc1ccccc1	2	18	.	70*	-7	6
O=C(NC(Cc1ccc(O)cc1)C(=O)N=Nc1c(O)[nH]c2ccccc12)c1ccccc1 (stereo not given)	3	.	45*	.	-3	6
